From PubChem BioAssay
This is a sample that favours compounds with a hit; in the whole collection about 8.9% have one here.
HSV replic up: HSV replication enhancement; maximum fold increase; HSV replication augmentation in cells, fold increase; AID 1956; 0.005% of 220,000 active; in the data active means maximum fold increase above about 1.5; tested in PC3 cells
Dynein transport: dynein cargo transport inhibition; 3617.4 mouse cells, GR-EGFP nuclear translocation imaging; test concentration mostly 20 µM; stimulated with dexamethasone, 1 µM; hits give low values; z-score, hits read low; 0.47% of 220,000 active;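 active means plate z-score of nuclear minus cytoplasmic receptor signal below a set negative limit, without overly bright fluorescence or cell loss, cut at about -3.5 in these data, passing the limit was not always enough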;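 further: z-score of nuclear minus cytoplasmic ring GR-EGFP intensity difference per well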
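Medium: Induction medium lacking tetracycline, stripped serum | Probe or stimulus: 1.0 µM final dexamethasone stimulus | Schedule: 48 h induction, then 1 h compound, then 30 min agonist, 37 °C | Signal: Automated 10x imaging of fixed Hoechst-stained cells | Evaluation: Per-cell GR-EGFP intensity, nucleus versus surrounding cytoplasmic ring, well-averaged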
MT stabilizer: microtubule stabilizers in HeLa cells | HeLa tubulin immunostaining HCS, 24 h; share of cells brighter than vehicle mean+2SD | % tubulin-high responders, % at 10 µM | 0.83% of 200,000 active;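 active means plate Z-score above 3 for both tubulin-high and condensed-nucleus cell shares, with cell loss under 80%, at 10 µM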;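 further: anti alpha tubulin signal scored within the nucleus-defined area of each cell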
bCat nuc transl: modulators of beta-catenin nuclear translocation; HeLa beta-catenin nuclear translocation, immunofluorescence imaging; nuclear translocation activity, % at 5 µM; 0.3% of 190,000 active;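 active means nuclear translocation activity above 50% at 5 µM, with a well cell count of 50 or more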;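 further: per-cell ratio of nuclear to cytoplasmic median beta-catenin stain intensity; plate controls were DMSO negative control for no effect and GSK-3 inhibitor IX positive control for full effect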
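Assay system: human HeLa cells, native beta-catenin; doses: 5 µM primary, 0.02–20 µM confirmation; incubation: compound treatment 24 h, 37°C, 5% CO2; technique: fluorescence imaging of beta-catenin antibody stain plus DAPI; measure: % activation, nuclear-to-cytoplasmic median beta-catenin signal ratio per cell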
L major viab: reduces viability of Leishmania major promastigotes; resazurin fluorescence viability; inhibition, % at 10 µM; 9% of 200,000 active; AID 1063; in the data active means inhibition above about 50%;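 further: promastigotes grown with compound for 44 hours at 28 °C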
Starred values were filed as active, the others as inactive; i = inactive; x = no result given.

SMILES | HSV replic up | Dynein transport | MT stabilizer | bCat nuc transl | L major viab
O=C(NC1CCCCC1)Sc1ccc(Cl)cc1 | i | -1.58 | 8.1 | -2.2 | 63.5*
CCN1CCN(Cc2ccc(OCc3ccccc3)cc2)CC1 | i | -1.31 | 1.9 | x | 92.4*
O=C(NC(CSCc1ccccc1)C(=O)N/N=C/c1ccc(O)cc1O)c1ccc([N+](=O)[O-])cc1 (centres undefined) | i | -0.679 | 1.9 | 5.3 | 100.0*
O=C(Nc1cccc(C(F)(F)F)c1)Nc1ccc(N2CCCC2)c(S(=O)(=O)Nc2ccccc2Cl)c1 | i | 0.453 | 9.6 | 8.4 | 100.3*
CC[C@@H](C)[C@H](NC(=O)OC(C)(C)C)c1nnc(S(=O)(=O)Cc2cc(C)ccc2C)o1 | i | -2.5 | 1.9 | 0.0 | -3.0
Cc1cccn2c(=O)c3cc(C#N)c(=N)n(CCCN4CCOCC4)c3nc12 | i | -0.827 | 3.1 | x | 89.2*
N#C/C=C(/N)N1CCN(c2ccc(Cl)c(Cl)c2)CC1 | i | -0.555 | 1.8 | 0.6 | 70.2*
Cc1cc(C(=O)C(=O)O)c(C)n1-c1ccc(Cl)cc1 | i | -0.345 | 4.5 | 0.1 | 0.3
C=CCNC(=S)NNC(=O)c1ccco1 | i | -0.00661 | 1.0 | 0.4 | -5.6
CCOC(=O)c1c(C)c(C)n(Cc2cccc(OC)c2OC)c1C | i | -0.487 | 3.8 | -5.2 | 12.0
CN(c1ccc(C(=O)N2CCN(Cc3ccc4c(c3)OCO4)CC2)cc1)S(=O)(=O)c1ccccc1 | i | -0.796 | 2.2 | 0.4 | 95.5*
CC(C)c1ccc(C(=O)N(c2ccccn2)C(C)c2ccco2)cc1 (centres undefined) | i | 0.139 | 3.2 | 2.6 | 13.1
CC(C)=C1Cc2ccccc2C1=O | i | -0.756 | 1.6 | 3.2 | -3.9
O=c1[nH][nH]cc1C=Nc1ccccc1Cl | i | 1.04 | 2.3 | -2.8 | -3.7
CCOC(=O)C1CCN(C(=O)Cn2cc(C(=O)c3ccco3)c3ccccc32)CC1 | i | -0.305 | 2.8 | -5.4 | -3.4
O=C1C2C3CCC(C3)C2C(=O)N1c1ccc(OS(=O)(=O)c2ccccc2)cc1 (centres undefined) | i | 0.113 | 2.2 | -4.7 | -5.4
Cc1ccc(N2CCN(CC(O)COc3ccc([N+](=O)[O-])cc3)CC2)cc1 (centres undefined) | i | 0.0467 | 1.6 | 4.6 | 96.9*
Cc1ccc(/C=C/C(=O)c2c(C)cc(C)[nH]c2=O)cc1 | i | -1.61 | 8.4 | 17.6 | 61.4*
COc1ccc(NC(=O)/C=C/c2ccc(OC)c(OC)c2)cn1 | i | 1.28 | 1.8 | 2.3 | -1.4
COc1cc(NC(=O)COC(C)=O)cc(OC)c1OC | i | -0.24 | 2.8 | -3.4 | -0.2
CCCCNc1nc(N(C)c2ccccc2)nc(-n2ccnc2)n1 | i | -0.832 | 6.9 | -1.7 | 97.7*
CSc1cccc(CN2CCCC(CNC(=O)c3ccc(F)cc3)C2)c1 (centres undefined) | i | -0.55 | 4.3 | -1.3 | 77.3*
COc1cccc(NC(=O)CC2S/C(=N\S(=O)(=O)c3ccccc3)N(c3ccccc3)C2=O)c1 (centres undefined) | i | 1.33 | 2.3 | -0.7 | 61.4*
CCCCCCCCc1nnc(N)s1 | i | -0.176 | x | -0.9 | x
CN1CCc2c(sc3c2C(=O)NC(c2ccc(-c4cccc(Cl)c4)o2)N3)C1 (centres undefined) | x | 0.933 | 2.7 | 0.0 | 67.7*
SMILES | HSV replic up | Dynein transport | MT stabilizer | bCat nuc transl | L major viab
COc1cc(O)ccc1/C=N/NC(=O)c1ccc([N+](=O)[O-])cc1 | i | -0.771 | 5.4 | -1.6 | 4.2
COc1ccccc1-n1c(SCC(=O)Nc2cccc(S(N)(=O)=O)c2)nc2ccccc2c1=O | i | 0.233 | 4.2 | -4.5 | -2.2
N#Cc1ccc(OCC(=O)Nc2ccccc2NS(=O)(=O)c2cccs2)cc1 | i | -0.734 | 1.8 | -1.0 | 63.1*
CCOc1ccc2nc(NC(=S)N(C)C)sc2c1 | i | -2.06 | 1.1 | x | 80.1*
Cc1ccc(-c2csc(NC(=S)NC(=O)/C=C/c3ccco3)n2)cc1 | i | -0.422 | 31.9* | 31.1 | -2.1
CCc1ccc(N=CC23c4ccccc4C(c4ccccc42)C2C(=O)N(c4ccc(OC)cc4)C(=O)C23)cc1 (centres undefined) | i | -0.797 | 2.5 | x | 89.3*
O=C(CSc1nccc(=O)[nH]1)c1c[nH]c2ccccc12 | i | 0.552 | x | -2.4 | x
